# Screens as filed in PubChem.
# CSC inhib: blocks cancer stem cells; AID 2717; inhibition, % at 7.5 µM; hit rate 1.1% among 300,000; cancer stem cell-like cells viability, luminescence; in the data active = inhibition above about 75%; inconclusive = no clear call, values can overlap the other calls; tested in HMLE shEcad cells
# Mdm2-MdmX inh: disrupts the human Mdm2-MdmX interaction; SaOS-2 split-luciferase Mdm2/MdmX complementation, luminescence; inhibition, % at 8 µM; AID 485346; O15151+Q00987; hit rate 3% among 330,000;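 active = inhibition of at least 50% at 8 µM in the primary screen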
# Target sequence (O15151 whole entry, looked up): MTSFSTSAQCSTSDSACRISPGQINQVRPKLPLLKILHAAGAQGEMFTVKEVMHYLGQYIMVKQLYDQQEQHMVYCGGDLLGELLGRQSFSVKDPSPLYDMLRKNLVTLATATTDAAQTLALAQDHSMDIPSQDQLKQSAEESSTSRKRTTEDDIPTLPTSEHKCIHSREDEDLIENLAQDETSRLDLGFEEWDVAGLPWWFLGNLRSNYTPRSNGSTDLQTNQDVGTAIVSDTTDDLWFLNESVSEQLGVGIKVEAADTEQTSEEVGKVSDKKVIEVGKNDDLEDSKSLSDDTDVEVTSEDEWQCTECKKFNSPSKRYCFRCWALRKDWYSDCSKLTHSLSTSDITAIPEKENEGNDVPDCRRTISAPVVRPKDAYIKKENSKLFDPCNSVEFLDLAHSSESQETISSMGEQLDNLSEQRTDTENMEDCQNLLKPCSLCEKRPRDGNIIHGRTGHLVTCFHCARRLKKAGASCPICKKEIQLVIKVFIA
# Target sequence (Q00987 whole entry, looked up): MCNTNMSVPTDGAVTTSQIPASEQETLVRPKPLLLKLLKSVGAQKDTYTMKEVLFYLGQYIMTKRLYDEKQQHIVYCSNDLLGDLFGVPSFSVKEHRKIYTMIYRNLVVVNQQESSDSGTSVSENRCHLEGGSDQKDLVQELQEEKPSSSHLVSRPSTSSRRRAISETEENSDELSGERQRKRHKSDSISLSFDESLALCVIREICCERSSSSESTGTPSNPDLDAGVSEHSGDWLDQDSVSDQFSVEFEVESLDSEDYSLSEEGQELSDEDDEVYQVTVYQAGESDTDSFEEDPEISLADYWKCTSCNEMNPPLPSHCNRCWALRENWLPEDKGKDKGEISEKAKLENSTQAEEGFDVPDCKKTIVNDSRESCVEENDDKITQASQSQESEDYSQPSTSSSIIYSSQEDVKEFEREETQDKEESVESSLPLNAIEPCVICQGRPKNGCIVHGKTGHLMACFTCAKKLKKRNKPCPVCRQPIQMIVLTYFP
# Beta cell apopt: blocks beta cell apoptosis | protection from apoptosis, % (no concentration beside the values) | hit rate 0.8% among 300,000 | INS-1E cytokine-induced death, ATP luminescence, 48 h; percent of positive-control rescue, neutral wells zero;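 active = Every replicate reaches about 75%, or at least half do and their mean reaches it too, limit read from the data; inconclusive = At least half of replicates reach the limit but their mean does not; inactive = Under half of replicates reach the limit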;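 note: 0% = cytokine-treated negative control wells and 100% = positive control rescue; higher means more ATP so stronger rescue from cytokine killing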
# Lmaj promast: Leishmania major promastigote growth inhibition; AID 1063; Leishmania major promastigotes, resazurin fluorescence viability; inhibition, % at 10 µM; hit rate 9% among 200,000; in the data active = inhibition above about 50%;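 note: promastigotes grown with compound for 44 hours at 28 °C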
# T cruzi repl: blocks replication of Trypanosoma cruzi | inhibition, % (no concentration beside the values) | hit rate 1.4% among 300,000 | T. cruzi beta-gal in NIH3T3, luminescence, 90 h | AID 1885;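 active = mean inhibition across valid replicates above about 55%, limit read from the data; inconclusive = mean below that limit but half or more replicates reach it; inactive = mean below it, under half of replicates reach it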;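 note: signal also drops with host cell toxicity which is not excluded here; 0% = plate median of DMSO wells and 100% = zero luminescence signal; higher percent means less beta-gal luminescence so fewer parasites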
#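 System: NIH/3T3 fibroblasts plus reporter T. cruzi. Medium: DMEM plus 2% FBS. Probe or stimulus: 5000 reporter trypomastigotes per well. Compound: single 50 nL compound addition per well in DMSO. Incubation: co-culture of at least 90 h after 3 h attachment. Detection: GalScreen β-gal luminescence, detergent lysis, 60 min. Evaluation: parasite load inhibition, %.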
# SKKanGAS inh: SKKanGAS growth inhibition | S. pyogenes SKKanGAS, kanamycin growth, BacTiter-Glo, 6 h | hit rate 1.3% among 300,000 | inhibition, % at 7.5 µM;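 active = mean replicate score, as percent of positive control median, at least 50; inconclusive = mean below 50 but one replicate at or above 50; inactive = mean and every replicate below 50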;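 note: strain carries kanamycin resistance gene driven by streptokinase promoter and grows in 40 µg/ml kanamycin; loss of luminescence reflects streptokinase promoter inhibition or plain growth inhibition; 0% = median of DMSO wells and 100% = positive control at its reference dose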
# Mdm2-MdmX conf: human Mdm2/MdmX binding inhibition, confirmed; shares compounds with Mdm2-MdmX inh; luminescent assay; inhibition, % at 8 µM; hit rate 55% among 10,000; AID 489028; in the data active = inhibition above about 40%
# FLuc counter: full-length luciferase inhibition in Mdm2/MdmX counter-screen | hit rate 77% among 6,200 | shares compounds with Mdm2-MdmX inh | SaOS-2 full-length luciferase counterscreen, luminescence | inhibition, % at 8 µM | AID 504607;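 active = mean inhibition at 8 µM reaching about 37%, which flags the compound as non-specific, limit read from the data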;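 note: p53-null SaOS-2 cells with luciferase driven by a doxycycline-inducible promoter; compound on cells about two nights before reading with doxycycline added after day one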
# An asterisk follows results filed as active; ? = inconclusive; · = not tested or not shown; ! = a repeat was not active. A selection: hits, their analogues and other compounds. The true share with any hit is near 9.4%.
SMILES,CSC inhib,Mdm2-MdmX inh,Beta cell apopt,Lmaj promast,T cruzi repl,SKKanGAS inh,Mdm2-MdmX conf,FLuc counter
CC(C)Cc1nc2oc3c(Cl)ncnc3c2c2c1CCCC2,76.2*,67.8*,3.3,·,-2.6,-10.6,9.2,·
Brc1ccc2ncnc(Nc3ccc(N4CCOCC4)cc3)c2c1,-2.8,62.0*,-9.3,18.6,62.4*,1.7,65.5*,25.5
Cc1cc(C)cc(NC(=O)CCn2c(=O)c3cccn3c3ccccc32)c1,-3.5,56.0*,3.3,·,-20.1,20.9,50.0*,51.5*
Cc1ccc(N(CCC#N)C(=O)CCl)cc1C,-0.1,100.3*,-15.5,79.4*,58.9*,2.2,100.2*,57.0*
CCOC(=O)c1cc(-c2ccc(OC(F)F)cc2)nc2nc(SC)[nH]c(=O)c12,7.3,-27.3,-1.4,0.2,0.9,3.0,·,·
CCN1CCN(C(CNC(=O)c2ccc3c(c2)OCO3)c2cccnc2)CC1 (stereo not given),-11.2,-13.3,-3.9,-4.2,4.1,-1.2,·,·
Cc1ccc(C)c(NC(=O)C(Sc2nc3ccccc3c(=O)n2CC(C)C)c2ccccc2)c1 (stereo not given),28.1,83.5*,5.4,0.0,3.3,-6.3,63.0*,82.7*
CCN(CC)CCOC(=O)c1ccc(NC(=O)CCCN2C(=O)/C(=C/c3cccs3)SC2=S)cc1,23.6,59.3*,-5.0,·,6.9,2.3,17.4,·
COc1ccc(NC2=CC(=O)CC(c3ccccc3)C2)c(OC)c1 (stereo not given),·,46.6,·,3.7,-16.2,12.3,·,·
Cc1ccc(C(C)NC(=O)c2cc3cc(Br)ccc3oc2=N)cc1 (stereo not given),20.7,51.2*,-6.2,·,-4.2,17.7,35.1,·
Cc1cc(=O)oc2cc(OCc3ccc(C(=O)OCC(=O)NC4CCS(=O)(=O)C4)cc3)ccc12 (stereo not given),-6.0,51.3*,-2.9,·,-0.8,-1.4,15.1,·
COc1ccc(Nc2ncnc3ccc([N+](=O)[O-])cc23)c(OC)c1,-1.9,36.8,-2.7,17.9,2.2,-0.7,·,·
Cc1ccc(O)c(/C=N/NC(=O)Cc2ccc(Cl)cc2)c1,22.1,64.3*,·,·,-0.7,97.1*,50.8*,33.6
CC(=O)C(C(c1ccccc1)c1c[nH]c2ccccc12)[N+](=O)[O-] (stereo not given),71.2,52.6*,-1.9,·,-0.7,4.3,60.6*,56.9*
Cc1nc2ccc(S(=O)(=O)NCC(=O)Nc3ccc(F)cc3)cc2s1,-5.6,17.6,0.4,·,-9.2,1.7,·,·
CC(C)c1ccc(OCC(=O)Nc2cccc(C(=O)Nc3ccccc3C(=O)O)c2)cc1,-4.2,-15.2,-1.8,-5.7,17.6,34.2,·,·
CCOC(=O)C1(Cc2cccc(OC)c2)CCN(Cc2ccccc2)CC1,-34.4,5.2,-8.6,27.1,9.8,1.0,·,·
O=C(CSc1nc2ccc(Nc3nc(N4CCOCC4)nc(N4CCOCC4)n3)cc2s1)N1CCOCC1,1.6,33.0,7.5,2.2,29.6,28.0,·,·
Cc1ccc(C(=O)N2CCC3(CC2)Oc2ccc(F)cc2C(=O)C32CC(c3ccccc3)=NO2)s1 (stereo not given),4.9,16.9,3.7,·,23.4,16.2,·,·
C=CCC[C@H](Cc1ccc(F)cc1)C(=O)OC[C@H](Cc1c[nH]c2ccccc12)NC(=O)[C@@H](CC=C)CC(=O)N[C@@H](CO)Cc1ccccc1,39.2,77.4*,52.3,·,·,·,42.1*,49.0*
OC1CCCN(CC(O)COC(c2ccccc2)c2ccccc2)C1 (stereo not given),-8.5,-8.1,-6.3,·,-2.3,-11.5,·,·
CN1C(=O)/C(=C/c2cn(CC(=O)N3CCCCC3)c3ccccc23)c2ccccc21,-1.9,52.4*,-0.2,86.1*,17.9,24.8,32.2,·
CCOc1ccc(C2CC(c3cccc(C)c3)n3nc(N)nc3N2)cc1 (stereo not given),-3.2,21.9,-7.9,13.8,24.9,18.1,·,·
Cc1cc(C(=O)N2CCCC(C(=O)c3cccc(C(F)(F)F)c3)C2)nc(C)n1 (stereo not given),2.4,-17.1,-2.9,-4.7,3.1,-6.6,·,·
CCCCN(CC)CCNC(=O)c1cc2c(-c3ccc(Cl)cc3)nn(C)c2s1,112.1*,57.7*,20.3,·,57.1*,-1.9,32.9,31.2
SMILES,CSC inhib,Mdm2-MdmX inh,Beta cell apopt,Lmaj promast,T cruzi repl,SKKanGAS inh,Mdm2-MdmX conf,FLuc counter
Cc1ccc2oc(C(=O)NCc3ccc4c(c3)OCO4)c(C)c2c1,22.6,17.4,-5.6,-2.6,1.6,-4.1,·,·
COc1ccc(Cn2nnnc2C(c2cc3ccc(OC)cc3[nH]c2=O)N2CCC(C)CC2)cc1 (stereo not given),2.4,15.5,-0.4,15.7,9.9,8.4,·,·
O=C(c1ccccc1)c1ccc(OCC(O)CNCc2ccc(F)cc2)cc1 (stereo not given),0.5,·,-1.4,·,50.5,-5.1,·,·
Cc1ccc(CN2CCC(c3cc(-c4ccc(Cl)cc4)n[nH]3)CC2)cc1,30.4,64.0*,50.7,·,44.1,-0.6,36.1,74.0*
COCc1ccc(C(=O)N2CCCCC2C(=O)Nc2ccc(-n3nc(C)cc3C)cc2)o1 (stereo not given),-2.6,14.4,-0.3,·,-6.6,4.9,·,·
CC1CCN(Cc2c(C(=O)N/N=C/c3ccc(C(C)(C)C)cc3)nnn2-c2nonc2N)CC1,28.8,50.4*,32.7,·,37.3,20.3,26.8,·
COc1cccc2cc(-c3csc(NC(=O)CCC(=O)NCCCN4CCC(C)CC4)n3)c(=O)oc12,32.7,-91.9,28.6,·,-10.2,9.2,·,·
COc1ccccc1CN(C)C(=O)c1cc(-c2cccs2)nc2ccccc12,58.8,61.3*,1.2,·,-7.7,11.9,38.8,56.9*
COc1ccc(N2CCN(c3cc(C)c4ccc(O)cc4n3)CC2)cc1,45.9,6.4,-1.3,1.2,4.5,1.4,·,·
CCC(C)(C)n1nnnc1C(c1ccc2ncccc2c1)N1CCN(c2ccc(O)cc2)CC1 (stereo not given),-3.9,9.9,-0.8,·,8.6,-0.3,·,·
COc1cccc(N2CCN(C(=O)c3[nH]c(C)c(C(C)=O)c3C)CC2)c1,-9.3,53.8*,-7.9,-1.4,-30.1,14.3,68.2*,41.8*
COc1ccc(-c2ncncc2-c2csc(C)n2)c(O)c1OC,22.7,4.2,4.0,2.2,-5.4,-1.3,·,·
CCCn1c(SCC(=O)N2CCOCC2)nnc1-c1ccncc1,-6.8,16.2,-4.9,·,-9.4,-2.6,·,·
COC(=O)c1ccc(-n2c(C)cc(C(=O)CCl)c2C)cc1,52.2,93.9*,4.5,100.6*,52.2,-50.4,61.7*,58.1*
CCc1ccc(/C=N/NC(=O)c2cc(-c3ccncc3)nc3ccccc23)s1,1.9,52.3*,·,31.4,-21.8,1.2,62.3*,80.4*
O=C(CSc1nc2ccc(Nc3nc(N4CCOCC4)nc(N4CCOCC4)n3)cc2s1)Nc1ccccc1Cl,44.7,89.4*,-7.7,·,9.6,10.8,38.0,88.0*
COc1ccc(/C=C\C(=O)O[C@@H]2C(O)C(O[C@@H]3OC(C)[C@H](O[C@@H]4OCC(O[C@H]5O[C@H](CO)[C@@H](O)C(O)C5O)C(O)C4O)C(O)C3O)[C@H](OC(=O)[C@]34CCC(C)(C)C[C@@H]3C3=CCC5[C@@]6(C)CC(O)C(O[C@@H]7OC(CO)C(O)[C@H](O)[C@H]7O)[C@@](C)(C(=O)O)C6CC[C@@]5(C)[C@]3(CO)CC4)O[C@H]2C)cc1 (stereo not given in full),64.6,78.7*,36.7,·,·,·,58.6*,17.2
CCCN(CCC)C(=S)NC(=O)c1ccc(-c2ccccc2)cc1,37.0,55.2*,6.8,2.6,50.5,37.8,25.6,·
CCN1C(=O)[C@H]2[C@@H](c3ccc(-c4ccc5c(c4)OCO5)cc3)N[C@@](Cc3ccccc3)(C(=O)OC)[C@H]2C1=O,·,15.9,-2.1,·,·,·,·,·
